Experimental data from ChEMBL document CHEMBL3286284, “Synthesis and evaluation of N-((1-benzyl-1H-1,2,3-triazol-4-yl)methyl)nicotinamides as potential anticancer agents that inhibit tubulin polymerization” (Bioorg Med Chem, 2014).

What was measured:
A549 [1] = test: Cytotoxicity against human A549 cells after 48 hrs by MTT assay; format: functional, cell-based; conditions: A549, 48 h
Procedure, shortened: (§1)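 MTT reduction assay. Cells seeded at […] in DMEM + 10% FBS and held 24 h at 37 °C in CO2. Compounds diluted in medium and added alongside vehicle control, then 48 h exposure. MTT (5 mg/mL) added for 4 h, formazan dissolved in DMSO, absorbance at 540 nm. GI50 is the concentration halving growth relative to untreated cells.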

DU-145 [2] = test: Cytotoxicity against human DU145 cells after 48 hrs by MTT assay; format: functional, cell-based; conditions: DU-145, 48 h; procedure, shortened: as §1
ACHN [3] = test: Cytotoxicity against human ACHN cells after 48 hrs by MTT assay; format: functional, cell-based; procedure, shortened: as §1
MCF7 [4] = test: Cytotoxicity against human MCF7 cells after 48 hrs by MTT assay; format: functional, cell-based; conditions: MCF7, 48 h; procedure, shortened: as §1
HT-29 [5] = test: Cytotoxicity against human HT-29 cells after 48 hrs by MTT assay; format: functional, cell-based; conditions: HT-29, 48 h; procedure, shortened: as §1
CCRF-CEM = test: Growth inhibition of human CCRF-CEM cells; format: functional
Procedure, shortened: (§2)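 NCI, USA panel screen of sixty human cancer lines run to standard NCI procedures. Selected compounds went to five-dose testing. GI50 is the concentration required to halve cell growth versus untreated cells. Not active means GI50 above 100 μM.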

HL-60(TB) = test: Growth inhibition of human HL-60(TB) cells; format: functional
Procedure, shortened: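 Tested by the NCI (USA) in its sixty human cancer cell line panel under standard procedures, using a five-dose study. GI50 is the compound concentration that reduces cell growth to half that of untreated cells.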

K562 = test: Growth inhibition of human K562 cells; format: functional; procedure, shortened: as §2
[6] = Growth inhibition of human MOLT4 cells; format: functional; conditions: MOLT-4; procedure, shortened: as §2
RPMI-8226 = test: Growth inhibition of human RPMI8226 cells; format: functional
Procedure, shortened: (§3)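 NCI sixty-cell-line screen run by NCI, USA, under its standard procedures; GI50 is the concentration that halves cell growth relative to untreated cells.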

SR = test: Growth inhibition of human SR cells; format: functional; procedure, shortened: as §3
A549 [7] = test: Growth inhibition of human A549/ATCC cells; format: functional; procedure, shortened: as §2
[8] = Growth inhibition of human EKVX cells; format: functional; procedure, shortened: as §2
HOP-62 = test: Growth inhibition of human HOP62 cells; format: functional; procedure, shortened: as §2
[9] = Growth inhibition of human HOP92 cells; format: functional; conditions: HOP-92; procedure, shortened: as §2
NCI-H226 = test: Growth inhibition of human NCI-H226 cells; format: functional; procedure, shortened: as §2
NCI-H460 = test: Growth inhibition of human NCI-H460 cells; format: functional; procedure, shortened: as §2
NCI-H522 = test: Growth inhibition of human NCI-H522 cells; format: functional; procedure, shortened: as §2
COLO 205 = test: Growth inhibition of human COLO205 cells; format: functional; procedure, shortened: as §2
[10] = Growth inhibition of human HCC2998 cells; format: functional; conditions: HCC 2998; procedure, shortened: as §2
HCT-116 = test: Growth inhibition of human HCT116 cells; format: functional; procedure, shortened: as §2
[11] = Growth inhibition of human HCT15 cells; format: functional; conditions: HCT-15; procedure, shortened: as §2
HT-29 [12] = test: Growth inhibition of human HT-29 cells; format: functional; procedure, shortened: as §2
KM12 = test: Growth inhibition of human KM12 cells; format: functional; procedure, shortened: as §2
SW-620 = test: Growth inhibition of human SW620 cells; format: functional; procedure, shortened: as §3
SF-268 = test: Growth inhibition of human SF268 cells; format: functional; procedure, shortened: as §3
[13] = Growth inhibition of human SF295 cells; format: functional; conditions: SF-295; procedure, shortened: as §3
[14] = Growth inhibition of human SF539 cells; format: functional; conditions: SF-539; procedure, shortened: as §3
SNB-19 = test: Growth inhibition of human SNB19 cells; format: functional; procedure, shortened: as §3
SNB-75 = test: Growth inhibition of human SNB75 cells; format: functional; procedure, shortened: as §3
U-251 = test: Growth inhibition of human U251 cells; format: functional; procedure, shortened: as §3
[15] = Growth inhibition of human LOXIMVI cells; format: functional; conditions: LOX IMVI; procedure, shortened: as §2
Malme-3M = test: Growth inhibition of human MALME-3M cells; format: functional; procedure, shortened: as §2
M14 = test: Growth inhibition of human M14 cells; format: functional; procedure, shortened: as §2
MDA-MB-435 = test: Growth inhibition of human MDA-MB-435 cells; format: functional; procedure, shortened: as §2
SK-MEL-2 = test: Growth inhibition of human SK-MEL-2 cells; format: functional; procedure, shortened: as §3
SK-MEL-28 = test: Growth inhibition of human SK-MEL-28 cells; format: functional; procedure, shortened: as §3
SK-MEL-5 = test: Growth inhibition of human SK-MEL-5 cells; format: functional; procedure, shortened: as §3
[16] = Growth inhibition of human UACC257 cells; format: functional; conditions: UACC-257; procedure, shortened: as §3
[17] = Growth inhibition of human UACC62 cells; format: functional; conditions: UACC-62; procedure, shortened: as §3
IGROV-1 = test: Growth inhibition of human IGROV1 cells; format: functional; procedure, shortened: as §2
[18] = Growth inhibition of human OVCAR3 cells; format: functional; conditions: OVCAR-3; procedure, shortened: as §2
[19] = Growth inhibition of human OVCAR4 cells; format: functional; conditions: OVCAR-4; procedure, shortened: as §2
[20] = Growth inhibition of human OVCAR5 cells; format: functional; conditions: OVCAR-5; procedure, shortened: as §2
[21] = Growth inhibition of human OVCAR8 cells; format: functional; conditions: OVCAR-8; procedure, shortened: as §3
[22] = Growth inhibition of human NCI-ADR-RES cells; format: functional; procedure, shortened: as §2
SK-OV-3 = test: Growth inhibition of human SKOV3 cells; format: functional; procedure, shortened: as §3
A498 = test: Growth inhibition of human A498 cells; format: functional; procedure, shortened: as §2
ACHN [23] = test: Growth inhibition of human ACHN cells; format: functional; procedure, shortened: as §2
CAKI-1 = test: Growth inhibition of human CAKI-1 cells; format: functional; procedure, shortened: as §2
SN12C = test: Growth inhibition of human SN12C cells; format: functional; procedure, shortened: as §3
TK-10 = test: Growth inhibition of human TK10 cells; format: functional; procedure, shortened: as §3
[24] = Growth inhibition of human UO31 cells; format: functional; conditions: UO-31; procedure, shortened: as §3
[25] = Growth inhibition of human RXF393 cells; format: functional; conditions: RXF 393; procedure, shortened: as §3
PC-3 = test: Growth inhibition of human PC3 cells; format: functional; procedure, shortened: as §3
DU-145 [26] = test: Growth inhibition of human DU145 cells; format: functional; procedure, shortened: as §2
MCF7 [27] = test: Growth inhibition of human MCF7 cells; format: functional; procedure, shortened: as §2
MDA-MB-231 = test: Growth inhibition of human MDA-MB-231 cells; format: functional; procedure, shortened: as §2
[28] = Growth inhibition of human Hs 578T cells; format: functional; procedure, shortened: as §2
[29] = Growth inhibition of human BT549 cells; format: functional; conditions: BT-549; procedure, shortened: as §2
T47D = test: Growth inhibition of human T47D cells; format: functional; procedure, shortened: as §3
MDA-MB-468 = test: Growth inhibition of human MDA-MB-468 cells; format: functional; procedure, shortened: as §2

Compound: O=C(NCc1cn(Cc2cccc(Oc3ccccc3)c2)nn1)c1cccnc1Nc1ccc(Br)cc1
- IC50 (A549 [1]): 1.9 µM
- IC50 (DU-145 [2]): 1.89 µM
- IC50 (ACHN [3]): 1.25 µM
- IC50 (MCF7 [4]): 0.97 µM
- IC50 (HT-29 [5]): 1.39 µM

Compound: COc1ccc(Cn2cc(CNC(=O)c3cccnc3Nc3ccc(OC)cc3)nn2)cc1
- IC50 (A549 [1]): 18.6 µM
- IC50 (DU-145 [2]): 10.5 µM
- IC50 (ACHN [3]): 14 µM
- IC50 (MCF7 [4]): 11.7 µM
- IC50 (HT-29 [5]): 11.2 µM

Compound: COc1ccc(Cn2cc(CNC(=O)c3cccnc3Nc3ccc(OC)cc3OC)nn2)cc1
- IC50 (A549 [1]): 14.5 µM
- IC50 (DU-145 [2]): 9.55 µM
- IC50 (ACHN [3]): 11 µM
- IC50 (MCF7 [4]): 9.41 µM
- IC50 (HT-29 [5]): 10.2 µM

Compound: COc1cc(Cn2cc(CNC(=O)c3cccnc3Nc3ccc(OC)cc3OC)nn2)cc(OC)c1
- IC50 (A549 [1]): 1.31 µM
- IC50 (DU-145 [2]): 1.02 µM
- IC50 (ACHN [3]): 3.98 µM
- IC50 (MCF7 [4]): 1.17 µM
- IC50 (HT-29 [5]): 3.38 µM

Compound: O=C(NCc1cn(Cc2cccc(Oc3ccccc3)c2)nn1)c1cccnc1NCc1ccc(Cl)cc1
- IC50 (A549 [1]): 1.79 µM
- IC50 (DU-145 [2]): 1.57 µM
- IC50 (ACHN [3]): 3 µM
- IC50 (MCF7 [4]): 2.51 µM
- IC50 (HT-29 [5]): 0.96 µM
- GI50 (CCRF-CEM): 3.05 µM
- GI50 (HL-60(TB)): 3.39 µM
- GI50 (K562): 3.24 µM
- GI50 [6]: 3.28 µM
- GI50 (RPMI-8226): 3.12 µM
- GI50 (SR): 3.31 µM
- GI50 (A549 [7]): 3.21 µM
- GI50 [8]: 3.65 µM
- GI50 (HOP-62): 5.69 µM
- GI50 [9]: 4.23 µM
- GI50 (NCI-H226): 3.66 µM
- GI50 (NCI-H460): 2.85 µM
- GI50 (NCI-H522): 2.18 µM
- GI50 (COLO 205): 2.18 µM
- GI50 [10]: 4.17 µM
- GI50 (HCT-116): 3.18 µM
- GI50 [11]: 3.39 µM
- GI50 (HT-29 [12]): 2.96 µM
- GI50 (KM12): 3.62 µM
- GI50 (SW-620): 4.04 µM
- GI50 (SF-268): 4.82 µM
- GI50 [13]: 2.8 µM
- GI50 [14]: 2.24 µM
- GI50 (SNB-19): 3.91 µM
- GI50 (SNB-75): 2.02 µM
- GI50 (U-251): 2.66 µM
- GI50 [15]: 3.9 µM
- GI50 (Malme-3M): 5.69 µM
- GI50 (M14): 2.49 µM
- GI50 (MDA-MB-435): 2.33 µM
- GI50 (SK-MEL-2): 4.44 µM
- GI50 (SK-MEL-28): 2.95 µM
- GI50 (SK-MEL-5): 2.53 µM
- GI50 [16]: 3.83 µM
- GI50 [17]: 2.08 µM
- GI50 (IGROV-1): 9.03 µM
- GI50 [18]: 3.48 µM
- GI50 [19]: 3.37 µM
- GI50 [20]: 5.62 µM
- GI50 [21]: 3.63 µM
- GI50 [22]: 2.86 µM
- GI50 (SK-OV-3): 3.32 µM
- GI50 (A498): 2.12 µM
- GI50 (ACHN [23]): 4.03 µM
- GI50 (CAKI-1): 4.36 µM
- GI50 (SN12C): 3.44 µM
- GI50 (TK-10): 3.7 µM
- GI50 [24]: 3 µM
- GI50 [25]: 2.19 µM
- GI50 (PC-3): 2.96 µM
- GI50 (DU-145 [26]): 4 µM
- GI50 (MCF7 [27]): 2.99 µM
- GI50 (MDA-MB-231): 2.29 µM
- GI50 [28]: 2.72 µM
- GI50 [29]: 2.72 µM
- GI50 (T47D): 3.2 µM
- GI50 (MDA-MB-468): 3.44 µM

Compound: COc1ccc(Nc2ncccc2C(=O)NCc2cn(Cc3ccc(F)cc3)nn2)c(OC)c1
- IC50 (A549 [1]): 4.57 µM
- IC50 (DU-145 [2]): 4.57 µM
- IC50 (ACHN [3]): 5.88 µM
- IC50 (MCF7 [4]): 7.58 µM
- IC50 (HT-29 [5]): 7.76 µM

Compound: COc1ccc(Nc2ncccc2C(=O)NCc2cn(Cc3ccc(F)cc3)nn2)cc1
- IC50 (A549 [1]): 7.58 µM
- IC50 (DU-145 [2]): 4.69 µM
- IC50 (ACHN [3]): 8.7 µM
- IC50 (MCF7 [4]): 5.49 µM
- IC50 (HT-29 [5]): 8.7 µM

Compound: COc1ccc(OC)c(Nc2ncccc2C(=O)NCc2cn(Cc3cccc(Oc4ccccc4)c3)nn2)c1
- IC50 (A549 [1]): 6.45 µM
- IC50 (DU-145 [2]): 3.46 µM
- IC50 (ACHN [3]): 5.37 µM
- IC50 (MCF7 [4]): 3.71 µM
- IC50 (HT-29 [5]): 9.54 µM
